From ChEMBL document CHEMBL3124890, “SAR studies on trisubstituted benzimidazoles as inhibitors of Mtb FtsZ for the development of novel antitubercular agents” (J Med Chem, 2013)
Values after ≈ are worked out from the molar mass of the structure shown. Active and inactive are the calls of the source. The calls are words filed in the database; no cut-off is given here.

Legend:
Vero = test: Cytotoxicity against Vero cells after 3 days by Alamar Blue assay; assay type: cell-based; settings: Chlorocebus sabaeus, 72 h
Method in brief: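 Vero (African green monkey kidney epithelial) cells were grown without CO₂ in L15 with antibiotics and heat-inactivated calf serum. Cells in medium with 2X Alamar Blue were added at 1.3×10^4 cells/well to 2-fold serial drug dilutions. Plates were incubated 3 days at 37 °C, and IC50 was calculated per the manufacturer's directions.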

[1] = tested on: Mycobacterium tuberculosis; test: […]; assay type: functional
Method in brief: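 Strains were grown at 37 °C in 7H9 Middlebrook broth with 10% OADC, 0.05% Tween and 0.2% glycerol. Compounds were dissolved in DMSO and serially diluted 2-fold, then bacteria were added. Plates were incubated 6 days at 37 °C, then 24 h more with Alamar Blue. MIC was the lowest concentration (μg/mL) that prevented the colour change. Run in triplicate.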

[2] = target: T1, Cell division protein FtsZ (Mycobacterium tuberculosis) (UniProt P9WN95); test: Inhibition of Mycobacterium tuberculosis FtsZ polymerization expressed in Escherichia coli BL21 (DE3) using GTP as substrate by spectrofluorimetric analysis
T1 sequence (whole entry): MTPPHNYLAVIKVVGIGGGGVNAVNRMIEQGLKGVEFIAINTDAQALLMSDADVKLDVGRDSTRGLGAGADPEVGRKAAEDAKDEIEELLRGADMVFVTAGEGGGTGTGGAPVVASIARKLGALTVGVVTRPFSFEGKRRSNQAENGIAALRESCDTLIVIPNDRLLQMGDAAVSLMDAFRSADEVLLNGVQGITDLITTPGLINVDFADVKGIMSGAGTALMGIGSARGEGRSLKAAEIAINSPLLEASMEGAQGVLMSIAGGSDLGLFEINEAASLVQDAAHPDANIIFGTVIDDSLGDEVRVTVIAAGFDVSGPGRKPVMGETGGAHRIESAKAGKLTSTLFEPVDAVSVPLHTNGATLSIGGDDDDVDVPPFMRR

[3] = target: T1, Cell division protein FtsZ (Mycobacterium tuberculosis); test: Inhibition of Mycobacterium tuberculosis FtsZ polymerization expressed in Escherichia coli BL21 (DE3) using GTP as substrate assessed as disassembly of FtsZ at 40 to 80 uM by transmission electron microscopy
Method in brief: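 His-tagged Mtb FtsZ (pET15b, BL21(DE3), Ni-NTA purified, Bradford-quantified) at 5 µM in 50 mM MES, 5 mM MgCl₂, 100 mM KCl, pH 6.5 was polymerized with 25 µM GTP at 37 °C for 30 min. Compound (40 or 80 µM, ethanol stock) was then added for 5 min more. Samples were diluted 2×, negatively stained with 1% uranyl acetate, and imaged by TEM.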

[4] = target: T1, Cell division protein FtsZ (Mycobacterium tuberculosis); test: Inhibition of Mycobacterium tuberculosis FtsZ polymerization expressed in Escherichia coli BL21 (DE3) using GTP as substrate assessed as reduction in aggregate formation at 40 to 80 uM by transmission electron microscopy
Method in brief: (§1)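 His-tagged Mtb FtsZ (pET15b, BL21(DE3), Ni-NTA purified) at 5 µM in 50 mM MES, 5 mM MgCl₂, 100 mM KCl, pH 6.5 was preincubated 15 min on ice with 40 or 80 µM compound (ethanol stock). GTP was added to 25 µM and samples were held at 37 °C for 30 min, then diluted 2×, stained with 1% uranyl acetate, and imaged by TEM.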

[5] = target: T1, Cell division protein FtsZ (Mycobacterium tuberculosis); test: Inhibition of Mycobacterium tuberculosis FtsZ polymerization expressed in Escherichia coli BL21 (DE3) using GTP as substrate assessed as reduction in density and population of FtsZ polymers at 40 to 80 uM by transmission electron microscopy; method in brief: as §1
[6] = target: T1, Cell division protein FtsZ (Mycobacterium tuberculosis); test: Inhibition of Mycobacterium tuberculosis FtsZ polymerization expressed in Escherichia coli BL21 (DE3) using GTP as substrate assessed as reduction in protofilaments at 40 to 80 uM by transmission electron microscopy; method in brief: as §1

`CCc1ccc(C(=O)Nc2cc3nc(C4CCCCC4)[nH]c3cc2N(C)C)cc1` showed an IC50 (Vero) of over 100 µg/mL, an MIC ([1]; H37Rv, 144 h) of 0.16 µg/mL (≈ 0.41 µM) and an MIC ([1]; W210, 144 h) of 0.16 µg/mL (≈ 0.41 µM). For the same compound, the inhibition [2] was “Dose-dependent effect”.
With `CCCCOC(=O)Nc1cc2nc(C3CCCCC3)[nH]c2cc1N(C)C` the IC50 (Vero) was over 100 µg/mL, the MIC ([1]; H37Rv, 144 h) was 0.06 µg/mL (≈ 0.167 µM) and the MIC ([1]; W210, 144 h) was 0.06 µg/mL (≈ 0.167 µM). The inhibition [3] was “Active”, the inhibition [4] was “Active” and the inhibition [5] was “Active”. For the same compound, the inhibition [6] was “Active” and the inhibition [2] was “Dose-dependent effect”.
For `CN(C)c1cc2[nH]c(C3CCCCC3)nc2cc1NC(=O)OCC(F)(F)F`, the IC50 (Vero) was over 100 µg/mL, the MIC ([1]; H37Rv, 144 h) was 0.63 µg/mL (≈ 1.64 µM) and the inhibition [2] was “Dose-dependent effect”.
`CCN(CC)c1cc2[nH]c(C3CCCCC3)nc2cc1NC(=O)c1ccc(OC(F)F)cc1` gave an IC50 (Vero) of over 100 µg/mL and an MIC ([1]; H37Rv, 144 h) of over 100 µg/mL.
`CN(C)c1cc2[nH]c(C3CCCCC3)nc2cc1NC(=O)c1ccc(OC(F)F)cc1` showed an IC50 (Vero) of over 100 µg/mL and an MIC ([1]; H37Rv, 144 h) of 0.31 µg/mL (≈ 0.723 µM).
`CN(C)c1cc2[nH]c(C3CCCCC3)nc2cc1NC(=O)c1ccc(OC(F)(F)F)cc1` gave an IC50 (Vero) of over 100 µg/mL and an MIC ([1]; H37Rv, 144 h) of 0.16 µg/mL (≈ 0.358 µM).
